Compound activity as filed in PubChem.
This is a sample that favours compounds with a hit; in the whole collection about 3.7% have one here.
XBP1 UPR activ – activators of adaptive arm of unfolded protein response (XBP1). activation, % at 20 µM. CHO-XBP1 luciferase reporter, IRE1-XBP1 UPR activation, luminescence; percent of tunicamycin response, DMSO as zero. 330,000 tested, 0.33% active;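 active = versus positive control, 20 µM dose yields 30% or more activation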;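 note: 100% = tunicamycin at 10 µg/mL and 0% = DMSO only wells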
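Signal: luciferase luminescence; Assay system: CHO-XBP1 luciferase reporter cells; Amount: one thousand reporter cells per well; Dosing: 20 µM single concentration, DMSO 1%; Benchmarks: high control tunicamycin 10 µg/mL final, low control DMSO vehicle only; Schedule: 6 h compound exposure at 37 °C, 5% CO2; Evaluation: percent activation relative to tunicamycin reference.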
UPR CHOP act – activators of apoptotic arm of unfolded protein response (CHOP); CHO-CHOP luciferase reporter, UPR activation, luminescence; percent of tunicamycin response over DMSO baseline; activation, % at 10 µM; 330,000 tested, 0.34% active;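 active = at 10 µM dose, activation of 40% or more, normalized to positive control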;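 note: 100% = tunicamycin at 10 µg/mL and 0% = DMSO alone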
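System: CHO-CHOP luciferase reporter cell line | Buffer or medium: F12 medium containing 10% fetal bovine serum | Doses: One dose, 10 µM in 0.5% DMSO | Times: 6 h compound exposure at 37 °C after overnight seeding | Signal: Luciferase luminescence | Read-out: % activation vs tunicamycin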
Dynein cargo inh – blocks dynein driven cargo transport along microtubules | 3617.4 mouse cells, GR-EGFP nuclear translocation imaging; test concentration mostly 20 µM; stimulated with dexamethasone, 1 µM; active compounds read low | z-score, hits read low | 220,000 tested, 0.47% active | AID 1381;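 active = plate z-score of nuclear minus cytoplasmic receptor signal below a set negative limit, without overly bright fluorescence or cell loss, cut at about -3.5 in these data, passing the limit was not always enough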;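 note: z-score of nuclear minus cytoplasmic ring GR-EGFP intensity difference per well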
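Buffer or medium – tet-free medium with charcoal-stripped serum · Signal – automated 10x imaging of fixed Hoechst-stained cells · Also added – dexamethasone agonist, 1.0 µM final, for 30 min · Incubation – induction 48 h, compound 1 h, agonist 30 min · Read-out – GR-EGFP nuclear translocation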
Mdm2 MdmX PPI – disrupts the human Mdm2-MdmX interaction; O15151+Q00987; SaOS-2 split-luciferase Mdm2/MdmX complementation, luminescence; AID 485346; 330,000 tested, 3% active; inhibition, % at 8 µM;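 active = inhibition of at least 50% at 8 µM in the primary screen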
Mdm2 ligase inh – blocks human Mdm2 ubiquitin ligase activity; cell-based MDM2 ubiquitination luciferase reporter, 2 h; 0 = plate control, 100 = twice control, blank-subtracted; signal enhancement, % at 5 µM; 210,000 tested, 0.11% active; AID 1230;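 active = signal enhancement of 30% or more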;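 note: luminescence tracks abundance of the self-degrading MDM2-luciferase fusion protein; higher signal means inhibition of MDM2 E3 ligase activity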
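Assay system: stable mammalian line carrying autodegrading MDM2–luciferase fusion reporter; Input: 2000 cells in each well; Compound dosing: single-point 5 µM; Schedule: 2 h compound exposure at 37 °C; Signal: SteadyLite luciferase luminescence after 15 min room-temperature reagent incubation; Evaluation: % luminescence enhancement versus blank-corrected plate control mean; Benchmarks: plate controls and plate blanks.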
Beta2AR agonist – agonists of human beta-2 adrenergic receptor inducing internalization; 340,000 tested, 0.43% active; Am2.2-beta2AR cells, FAP receptor internalization, flow cytometry; P07550; response, % (test concentration not listed); AID 504454;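 active = response above a set limit, near 3 SD of response in nonfluorescent compounds, cut at about 42% in these data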
Target sequence (P07550 whole entry, looked up): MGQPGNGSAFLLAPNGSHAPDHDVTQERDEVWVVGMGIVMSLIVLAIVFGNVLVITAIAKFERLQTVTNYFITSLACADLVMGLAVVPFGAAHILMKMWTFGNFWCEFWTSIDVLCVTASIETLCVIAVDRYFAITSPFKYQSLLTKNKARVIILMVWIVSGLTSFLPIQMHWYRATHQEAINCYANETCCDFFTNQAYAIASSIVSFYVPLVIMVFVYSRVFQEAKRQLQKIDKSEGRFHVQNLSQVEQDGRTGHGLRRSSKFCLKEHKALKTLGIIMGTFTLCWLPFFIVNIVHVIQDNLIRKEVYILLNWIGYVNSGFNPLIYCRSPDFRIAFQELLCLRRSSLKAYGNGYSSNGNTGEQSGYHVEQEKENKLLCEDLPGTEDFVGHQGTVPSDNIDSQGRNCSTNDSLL
UPR CHOP confirm – apoptotic UPR (CHOP) activation, confirmed; shares compounds with UPR CHOP act; CHO-CHOP cells, CHOP-luciferase reporter luminescence; percent of tunicamycin response, DMSO as zero; activation, % at 10 µM; 1,000 tested, 64% active; in the data active = activation above about 33%;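 note: 0% = DMSO wells and 100% = tunicamycin 10 µg/mL wells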
XBP1 UPR conf – confirmation of adaptive unfolded protein response (XBP1) activators | activation, % at 20 µM | 1,000 tested, 63% active | CHO-XBP1 IRE1-XBP1 luciferase reporter, luminescence | shares compounds with XBP1 UPR activ;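 active = reporter signal at least 30% of the positive control's activation in two or more of four replicate wells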;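 note: plate controls were DMSO negative control for no effect and tunicamycin 10 µg/mL positive control for full effect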
Mdm2-MdmX conf – confirmation of human Mdm2/MdmX interaction inhibitors; 10,000 tested, 55% active; inhibition, % at 8 µM; Mdm2-MdmX binding, luminescent assay; AID 489028; shares compounds with Mdm2 MdmX PPI; in the data active = inhibition above about 40%
Full FLuc ctr – counter-screen for Mdm2/MdmX inhibitors: full-length luciferase; shares compounds with Mdm2 MdmX PPI; SaOS-2 full-length luciferase counterscreen, luminescence; inhibition, % at 8 µM; 6,200 tested, 77% active;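 active = mean inhibition at 8 µM reaching about 37%, which flags the compound as non-specific, limit read from the data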;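 note: p53-null SaOS-2 cells with luciferase driven by a doxycycline-inducible promoter; compound on cells about two nights before reading with doxycycline added after day one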
Starred values were filed as active, the others as inactive; . = no result given.

SMILES | XBP1 UPR activ | UPR CHOP act | Dynein cargo inh | Mdm2 MdmX PPI | Mdm2 ligase inh | Beta2AR agonist | UPR CHOP confirm | Mdm2-MdmX conf | Full FLuc ctr | others
COc1cc2[nH]c3c(N4CCN(c5ccc(Cl)cc5)CC4)ncnc3c2cc1OC | 39* | 6 | -1.7 | 53* | -2 | 12 | . | 31 | . | XBP1 UPR conf=33*
COc1cccc(NC(=O)Nc2nc(SC)ns2)c1 | -5 | 4 | . | -66 | . | -89 | . | . | .
COc1ccc(/C=N/NC(=O)CNC(=O)c2ccncc2)cc1 | -4 | -1 | . | 13 | . | 3 | . | . | .
COc1ccc(-c2c/c(=N\c3nc(-c4ccccc4)c(C)s3)c3ccccc3o2)cc1O | 34* | 7 | 2.4 | 84* | -25 | -26 | . | 57* | 95* | XBP1 UPR conf=39*
CCOC(=O)c1[nH]c2ccc(Cl)cc2c1NC(=O)/C=C/c1ccc2c(c1)OCO2 | 168* | 54* | 0.22 | 56* | -3 | -5 | 20 | 45* | 94* | XBP1 UPR conf=138*
O=c1oc2cc(Oc3c([N+](=O)[O-])cc(C(F)(F)F)cc3[N+](=O)[O-])ccc2c2c1CCCC2 | 0 | 54* | -3.8* | 67* | -24 | 10 | 20 | 14 | .
CC(C)C(=O)Nc1cccc(COc2ccc(CN(CCc3ccccc3)C(=O)OC(C)(C)C)cc2)c1 | . | . | . | . | . | 3 | . | . | .
CC(=O)Oc1cccc(N2C(=O)c3cccc4c([N+](=O)[O-])ccc(c34)C2=O)c1 | -9 | 16 | . | 46 | . | 4 | . | . | .
Cc1ccccc1CS(=O)(=O)c1ncc(Cl)c(C(=O)Nc2ccc(F)cc2)n1 | -9 | 187* | . | 100* | . | 29 | 101* | 65* | 52*
CCOc1ccc(CC(=O)NCC2(N3CCCCC3)CCCCC2)cc1 | -2 | 2 | -0.45 | -18 | -17 | 2 | . | . | .
CCN(CC(=O)Nc1ccc(NC(C)=O)cc1)C(=O)CSc1ncnc2sc(C)c(C)c12 | -1 | -1 | . | 16 | . | 9 | . | . | .
O=C(O)COc1ccccc1C(Nc1cccnc1)c1cc(Cl)c2cccnc2c1O (stereo unspecified) | -2 | -2 | -0.23 | -15 | -13 | 4 | . | . | .
O=C(Cn1ncc(Cl)c(Cl)c1=O)c1ccc2c(c1)OCCO2 | -3 | 45* | . | 100* | . | 13 | 48* | 82* | 52*
CC(=O)N1c2cc3ccccc3cc2N(C(C)=O)c2cc3ccccc3cc21 | . | . | . | . | . | 9 | . | . | .
CN(C)S(=O)(=O)c1cccc(NC(=O)CSc2cccc3cccnc23)c1 | -5 | 162* | . | 97* | . | 36 | 246* | 49* | 17
CNC(=S)N(CCc1cccc(C)c1)Cc1cc2cc(OC)c(OC)cc2[nH]c1=O | 1 | 0 | -0.15 | -3 | -2 | 0 | . | . | .
Cc1cc(C)cc(NS(=O)(=O)c2c(C(=O)N3CCOCC3)c(C)n(C)c2C)c1 | -6 | -1 | . | -8 | . | 1 | . | . | .
N#Cc1ccc(N/N=C/c2cn(-c3ccccc3)nc2-c2ccccc2)c([N+](=O)[O-])c1 | 43* | 107* | -0.72 | 91* | -1 | -12 | 108* | 5 | . | XBP1 UPR conf=122*
CCOC(=O)C1(CCc2ccccc2)CCN(Cc2ccc(OC)cc2)CC1 | 1 | -1 | 2 | 14 | -8 | -7 | . | . | .
Cn1c(/C=C/c2ccc([N+](=O)[O-])o2)nc2ccccc2c1=O | 6 | 127* | -1.9 | 91* | -6 | -370 | 75* | 70* | 53*
O=C(CCNC(=O)c1ccc(Br)cc1)NCC1COc2ccccc2O1 (stereo unspecified) | -6 | 3 | . | -22 | . | -1 | . | . | .
C/C(=N\NC(=O)C(c1ccccc1)c1ccccc1)c1ccccn1 | -1 | 80* | -0.81 | 75* | -8 | 46* | 51* | 64* | 50*
Cc1cc(NC(=O)Cn2nnc(-c3ccccc3N)n2)no1 | -4 | -1 | 0.023 | -6 | -2 | -18 | . | . | .
CCOCC(=O)Nc1ccc([N+](=O)[O-])cc1OC | 1 | 0 | 0.11 | 6 | -18 | 5 | . | . | .
COc1ccc(NS(=O)(=O)c2ccc3ccccc3c2)c2ncccc12 | 3 | 137* | . | 92* | . | 6 | 418* | 88* | 37*
SMILES | XBP1 UPR activ | UPR CHOP act | Dynein cargo inh | Mdm2 MdmX PPI | Mdm2 ligase inh | Beta2AR agonist | UPR CHOP confirm | Mdm2-MdmX conf | Full FLuc ctr | others
Cc1cccc(C)c1NC(=O)c1nc(S(=O)(=O)Cc2ccccc2)ncc1Cl | -11 | 239* | . | 68* | . | 28 | 271* | 98* | 1
O=C(NCCn1cccn1)C1CCC(=O)N(CCc2ccc(Cl)cc2)C1 (stereo unspecified) | -4 | 1 | . | 14 | . | 6 | . | . | .
CCOc1ccc(OCC)c(NC(=O)CN(C)S(=O)(=O)c2cnc[nH]2)c1 | -4 | -1 | 0.034 | -5 | -6 | 1 | . | . | .
COc1cc(Cl)c(NC2=CC(=O)C(=O)c3ccccc32)c(OC)c1 | 13 | 51* | . | 53* | . | 22 | 18 | 59* | 50*
C[C@H]1NS(=O)(=O)c2ccc(Br)cc2O[C@H]1c1ccccc1 | 0 | 2 | . | 27 | . | -6 | . | . | .
COc1cc(NC(=O)c2ccc(C)cc2C)ccc1NC(=O)c1cc2ccccc2o1 | 148* | 56* | . | 84* | . | -5 | 15 | 62* | 39* | XBP1 UPR conf=72*
O=C(C[C@H]1C[C@H](C(=O)N2CCCCC2)[C@@]2(CCc3ccccc3)c3[nH]c4ccc(Cl)cc4c3CCN2C1=O)NCCN1CCOCC1 | -5 | 52* | . | 83* | . | 2 | 0 | 42* | 42*
COc1cccc(-n2c(SCC(=O)N3CCc4ccccc43)nnc2-c2c[nH]c3ccccc23)c1 | 336* | 102* | -1 | 75* | . | -7 | 43* | 49* | 83* | XBP1 UPR conf=229*
Cc1cccc(Cn2cc(/C=C/[N+](=O)[O-])c3ccccc32)c1 | 53* | 50* | -1.2 | 58* | -2 | 11 | 218* | 15 | .
